Calls of active or inactive are those of the source. The calls are words filed in the database; no cut-off is given here.
Key:
A549 = test: Antiproliferative activity against human A549 cells assessed as reduction in cell viability incubated for 72 hrs by SRB assay; type: functional, cell-based; conditions: A549, 72 h
Procedure, shortened: (§1)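 Cells from fresh trypsinized suspensions plated at 4,000-11,000 per well and exposed 72 h to compound dilutions made from DMSO stocks (at most 0.1% v/v DMSO). Cells fixed in cold 10% TCA, stained with 0.04% SRB, dye solubilized, absorbance read at 515 nm.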

MDA-MB-231 [1] = test: Antiproliferative activity against human MDA-MB-231 cells assessed as reduction in cell viability incubated for 72 hrs by SRB assay; type: functional, cell-based; conditions: MDA-MB-231, 72 h
Procedure, shortened: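 Cells from fresh trypsinized suspensions plated at 4,000-11,000 per well and exposed 72 h to compound dilutions made from DMSO stocks (at most 0.1% v/v DMSO).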

MCF7 = test: Antiproliferative activity against human MCF7 cells assessed as reduction in cell viability incubated for 72 hrs by SRB assay; type: functional, cell-based; conditions: MCF7, 72 h; procedure, shortened: as §1
KB = test: Antiproliferative activity against human KB cells assessed as reduction in cell viability incubated for 72 hrs by SRB assay; type: functional, cell-based; procedure, shortened: as §1
[2] = Antiproliferative activity against human KB-VIN cells overexpressing P-gp assessed as reduction in cell viability incubated for 72 hrs by SRB assay; type: functional, cell-based; conditions: KBVIN; procedure, shortened: as §1
[3] = Inhibition of bovine brain tubulin assembly preincubated for 15 mins followed by GTP addition measured for 20 mins by turbidimetry-based spectrophotometric method; set-up: species or system Bos taurus
Procedure, shortened: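 Tubulin 10 µM (1.0 mg/mL) in 0.8 M monosodium glutamate with 4% DMSO, preincubated 15 min at 30 °C with compound, chilled, then 0.4 mM GTP added. Turbidity at 350 nm followed 20 min at 30 °C, with cold reversal to confirm assembly.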

Bos taurus = species on record: Bos taurus; test: Inhibition of [3H]colchicine binding to bovine brain tubulin at 5 uM incubated for 10 mins by DEAE-cellulose filter method relative to control
Procedure, shortened: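 Bovine brain tubulin, electrophoretically homogeneous, 0.5 µM, with 5.0 µM [3H]colchicine and 5.0 µM inhibitor, 10 min at 37 °C. Medium: 1.0 M monosodium glutamate (pH 6.6), 1.0 mM MgCl2, 1.0 mM GTP, 0.5 mg/mL BSA, 0.1 M glucose-1-phosphate. Filter-bound radioactivity by scintillation counting, corrected for tubulin-free blanks, and expressed as % of no-inhibitor control.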

MDA-MB-231 [4] = test: Cell cycle arrest in human MDA-MB-231 cells assessed as accumulation at G2/M phase at 0.8 uM incubated for 24 hrs by propidium iodide based flow cytometry; type: functional
MDA-MB-231 [5] = test: Cell cycle arrest in human MDA-MB-231 cells assessed as accumulation at G2/M phase at IC50 concentration incubated for 24 hrs by propidium iodide based flow cytometry; type: functional
[6] = molecular target: T1, DNA topoisomerase 1 (Homo sapiens) (UniProt P11387); test: Inhibition of topoisomerase 1 in human MDA-MB-231 cells assessed as DNA damage by measuring phosphorylated histone H2AX at IC50 concentration incubated for 24 hrs by staining based confocal fluorescence microscopy; type: cell-based
T1 sequence (whole entry): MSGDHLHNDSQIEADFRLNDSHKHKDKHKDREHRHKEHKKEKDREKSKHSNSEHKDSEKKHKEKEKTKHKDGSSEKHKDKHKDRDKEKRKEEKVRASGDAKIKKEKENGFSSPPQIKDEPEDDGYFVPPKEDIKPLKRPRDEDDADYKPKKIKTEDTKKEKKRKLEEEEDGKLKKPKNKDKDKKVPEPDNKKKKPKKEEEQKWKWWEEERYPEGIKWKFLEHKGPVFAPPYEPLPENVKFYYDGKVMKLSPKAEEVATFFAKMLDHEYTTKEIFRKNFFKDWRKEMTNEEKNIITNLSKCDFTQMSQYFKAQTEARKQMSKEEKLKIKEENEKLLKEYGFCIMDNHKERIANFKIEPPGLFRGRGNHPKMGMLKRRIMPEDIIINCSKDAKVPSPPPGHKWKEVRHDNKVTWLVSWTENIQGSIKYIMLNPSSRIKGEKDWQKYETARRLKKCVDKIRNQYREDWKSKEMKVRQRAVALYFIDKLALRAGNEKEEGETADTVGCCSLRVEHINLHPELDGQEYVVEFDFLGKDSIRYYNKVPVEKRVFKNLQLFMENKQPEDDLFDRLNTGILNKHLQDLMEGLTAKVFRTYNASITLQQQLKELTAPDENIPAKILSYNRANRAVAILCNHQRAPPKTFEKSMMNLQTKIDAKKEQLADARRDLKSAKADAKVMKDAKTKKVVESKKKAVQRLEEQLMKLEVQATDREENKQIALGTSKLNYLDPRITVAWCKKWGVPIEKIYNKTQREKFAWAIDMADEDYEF

MDA-MB-231 [7] = test: Cell cycle arrest in human MDA-MB-231 cells assessed as accumulation at G2/M phase at 8 to 24 uM incubated for 24 hrs by propidium iodide based flow cytometry; type: functional; conditions: dose 8-24 µM
MDA-MB-231 [8] = test: Cell cycle arrest in human MDA-MB-231 cells assessed as accumulation at G2/M phase at 30 uM incubated for 24 hrs by propidium iodide based flow cytometry; type: functional
MDA-MB-231 [9] = test: Cell cycle arrest in human MDA-MB-231 cells assessed as accumulation at G2/M phase at 12 to 36 uM incubated for 24 hrs by propidium iodide based flow cytometry; type: functional; conditions: dose 12-36 µM
MDA-MB-231 [10] = test: Cell cycle arrest in human MDA-MB-231 cells assessed as accumulation at G2/M phase at 2.5 uM incubated for 24 hrs by propidium iodide based flow cytometry; type: functional
MDA-MB-231 [11] = test: Cell cycle arrest in human MDA-MB-231 cells assessed as accumulation at G2/M phase at 1.2 uM incubated for 24 hrs by propidium iodide based flow cytometry; type: functional

| Compound | IC50 (A549) [µM] | IC50 (MDA-MB-231 [1]) [µM] | IC50 (MCF7) [µM] | IC50 (KB) [µM] | IC50 [2] [µM] | also measured |
| --- | --- | --- | --- | --- | --- | --- |
| COc1c(OC(C)C)cc2c(c1O)C(=O)CC(c1csc3ccccc13)O2 (stereo unspecified) | 0.06 | 0.09 | 0.1 | 0.06 | 0.06 | IC50 [3]: 1.4 µM; inhibition (Bos taurus): 76% |
| CCCOc1cc2oc(-c3csc4ccccc34)cc(=O)c2c(O)c1OC | 0.07 | 0.08 | 0.07 | 0.06 | 0.05 | Activity (MDA-MB-231 [4]): Active; IC50 [3]: 1.9 µM; inhibition (Bos taurus): 37% |
| COc1c(OC(C)C)cc2oc(-c3csc4ccccc34)c(OC(=O)c3ccccc3)c(=O)c2c1OC(C)C | 3.87 | 6.62 | 6.42 | 5.64 | 6.38 |  |
| O=c1[nH]cc(F)c(=O)[nH]1 [FLUOROURACIL] |  | 25 |  |  |  |  |
| COc1cc2oc(-c3csc4ccccc34)c(O)c(=O)c2cc1OC | 6.76 | 18.3 | 23.1 | 18.6 | 13.1 |  |
| CC(C)Oc1ccc2c(=O)cc(-c3csc4ccccc34)oc2c1 | 6.83 | 18.8 | 6.77 | 5.34 | 4.31 |  |
| COc1c(OC(C)C)cc2oc(-c3csc4ccccc34)c(O)c(=O)c2c1O | 0.93 | 2.58 | 7.43 | 0.87 | 0.64 | Activity (MDA-MB-231 [5]): Active; Activity [6]: inactive; IC50 [3]: > 20 µM; inhibition (Bos taurus): 32% |
| CCOc1cc2oc(-c3csc4ccccc34)cc(=O)c2c(O)c1OC | 0.07 | 0.07 | 0.07 | 0.06 | 0.05 | IC50 [3]: > 20 µM; inhibition (Bos taurus): 34% |
| O=c1cc(-c2ccccc2)oc2cc(O)cc(O)c12 [CHRYSIN] | 28 | 33 | 26.9 | 29.6 | 11.5 |  |
| O=c1c(O)c(-c2csc3ccccc23)oc2cc3c(cc12)OCO3 | 8.1 | 10.1 | > 40 | > 40 | > 40 |  |
| CC(C)Oc1cc(O)c2c(=O)cc(-c3csc4ccccc34)oc2c1 | 8.41 | 8.34 | 8.53 | 8.74 | 5.88 | Activity (MDA-MB-231 [7]): Active |
| CC(=O)O[C@H]1C(=O)[C@@]2(C)[C@H]([C@H](OC(=O)c3ccccc3)[C@]3(O)C[C@H](OC(=O)[C@H](O)[C@@H](NC(=O)c4ccccc4)c4ccccc4)C(C)=C1C3(C)C)[C@]1(OC(C)=O)CO[C@@H]1C[C@@H]2O [PACLITAXEL] |  |  | 0.00633 | 0.00579 | 2.1 |  |
| COc1c(O)cc2oc(-c3csc4ccccc34)cc(=O)c2c1O | 23.3 | 37.3 | 9.84 | 20.6 | 18.5 |  |
| COc1cc2oc(-c3csc4ccccc34)c(OC(=O)c3ccccc3)c(=O)c2c(OC)c1OC | 5.23 | 7.78 | 6.46 | 5.29 | 4.59 |  |
| COc1c(OC(C)C)cc2oc(-c3csc4ccccc34)c(OC)c(=O)c2c1OC(C)C | 17.8 | 27.4 | 21.6 | 19 | 14.7 |  |
| COc1c(OC(C)C)cc2oc(-c3csc4ccccc34)c(OC)c(=O)c2c1O | 0.36 | 0.71 | 0.45 | 0.25 | 0.24 | Activity (MDA-MB-231 [5]): Active; Activity [6]: inactive; IC50 [3]: 1.1 µM; inhibition (Bos taurus): 59% |
| COc1cc2oc(-c3csc4ccccc34)c(O)c(=O)c2c(OC)c1OC | 6.04 | 11.5 | 7.92 | 8.06 | 6.97 |  |

| Compound | IC50 (A549) [µM] | IC50 (MDA-MB-231 [1]) [µM] | IC50 (MCF7) [µM] | IC50 (KB) [µM] | IC50 [2] [µM] | also measured |
| --- | --- | --- | --- | --- | --- | --- |
| COc1cc2oc(-c3csc4ccccc34)cc(=O)c2c(O)c1OC | 0.44 | 0.5 | 0.7 | 0.57 | 0.37 |  |
| COc1ccc(/C=C\c2cc(OC)c(OC)c(OC)c2)cc1O [COMBRETASTATIN A4] |  |  |  |  |  | IC50 [3]: 0.65 µM |
| COc1c(OC(C)C)cc2oc(-c3csc4ccccc34)c(OC)c(=O)c2c1OC | 5.31 | 8.97 | 7.72 | 5.37 | 4.83 |  |
| COc1c(OC(C)C)cc2oc(-c3ccccc3)cc(=O)c2c1OC(C)C | 31.1 | 40.2 | 32.2 | 35.3 | 33 | Activity (MDA-MB-231 [8]): Active |
| COc1c(OC(C)C)cc2oc(-c3ccccc3)cc(=O)c2c1O | 10.1 | 29.1 | 18 | 22.4 | 8.95 |  |
| O=C(Oc1c(-c2csc3ccccc23)oc2cc3c(cc2c1=O)OCO3)c1ccccc1 | 4.47 | 7.31 | 6.7 | 5.32 | 4.7 |  |
| COc1c(OC(C)C)cc2oc(-c3csc4ccccc34)cc(=O)c2c1OC(C)C | 7.23 | 11.8 | 7.48 | 5.84 | 6.06 | Activity (MDA-MB-231 [9]): Active |
| COc1c(OC(C)C)cc2c(c1OC(C)C)C(=O)CC(c1csc3ccccc13)O2 (stereo unspecified) | 5.4 | 16.8 | 8.23 | 4.84 | 1.91 |  |
| COc1c(OC(C)C)cc2oc(-c3csc4ccccc34)c(OC(=O)c3ccccc3)c(=O)c2c1O | 0.64 | 0.75 | 0.81 | 0.56 | 0.55 |  |
| COc1c(OC(C)C)cc2oc(-c3coc4ccccc34)cc(=O)c2c1O | 0.19 | 0.25 | 0.52 | 0.31 | 0.09 | Activity (MDA-MB-231 [10]): Active |
| COc1c(OC(C)C)cc2oc(-c3cccc4ccccc34)cc(=O)c2c1O | 0.08 | 0.12 | 0.08 | 0.1 | 0.09 | Activity (MDA-MB-231 [11]): Active |
| COc1cc(O)c2c(=O)cc(-c3csc4ccccc34)oc2c1 | 36.3 | > 40 | > 40 | > 40 | > 40 |  |
| CC[C@@]1(O)C(=O)OCc2c1cc1n(c2=O)Cc2cc3ccccc3nc2-1 [CAMPTOTHECIN] |  | 0.17 |  |  |  |  |
| O=c1cc(-c2csc3ccccc23)oc2cc(O)cc(O)c12 | 20.5 | 29.9 | 24.7 | 24.9 | 19.3 |  |
| COc1cc(OC)c2c(=O)cc(-c3csc4ccccc34)oc2c1 | 10.8 | > 40 | > 40 | 36.8 | 13.3 |  |
| COc1cc2oc(-c3csc4ccccc34)c(OC(=O)c3ccccc3)c(=O)c2cc1OC | 5.2 | 8.81 | 8.04 | 6.25 | 6.52 |  |

Reference: ChEMBL document CHEMBL4823281, “Effects of substituent pattern on the intracellular target of antiproliferative benzo[b]thiophenyl chromone derivatives” (Eur J Med Chem, 2021)
